These results are taken from ChEMBL document CHEMBL1154089, “Novel N-(3-carboxyl-9-benzyl-beta-carboline-1-yl)ethylamino acids: synthesis, anti-tumor evaluation, intercalating determination, 3D QSAR analysis and docking investigation” (Eur J Med Chem, 2009).

Series [1] concerns HL-60. The experiment in a line: Cytotoxicity against human HL60 cells after 48 hrs by MTT assay. The class given is functional, cell-based. Particulars: HL-60, 48 h. The method, boiled down: (§1)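 Cells grown in DMEM or RPMI-1640 with 10% FBS plus penicillin/streptomycin. Seeded at 5 × 10^4 cells/ml and given 4 h at 37 °C in 5% CO2 before the medium was replaced with compound (0.1–400 µM, DMSO vehicle; vehicle control 1% DMSO). After 48 h, MTT added (final 0.5 mg/ml) for 4 h. Formazan dissolved in DMSO and read at 570 nm. IC50 is the concentration giving 50% growth inhibition.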

Series [2] in a line: Cytotoxicity against human MES-SA cells after 48 hrs by MTT assay. The class given is functional, cell-based. The method, boiled down:
as §1

Series [3] has as its system CCRF S-180. Description: Antitumor activity against mouse S180 cells xenografted in ICR mouse assessed as inhibition of tumor growth at 89 umol/kg, ip administered 24 hrs after tumor implantation once daily for 7 consecutive days measured after 24 hrs last post dose. The class given is functional. Particulars: CCRF S-180, ip. The method, boiled down: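 S180 solid tumors in male ICR mice (10–12 weeks), 1 × 10^7 cells s.c. at the right armpit. Mice randomized at 24 h, n = 12 per group, and dosed i.p. daily in 0.2 ml 0.9% saline for 7 days. Tumors weighed 24 h after the final dose. Inhibition (%) = [(A − B)/A] × 100, where A is the mean tumor weight of saline controls and B is the mean of the treated group.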

Series [4] relates to HepG2. Description: Cytotoxicity against human HepG2 cells after 48 hrs by MTT assay. It counts as functional, cell-based. Particulars: HepG2, 48 h. The method, boiled down:
as §1

The subject of series [5] is HeLa. The experiment in a line: Cytotoxicity against human HeLa cells after 48 hrs by MTT assay. The class given is functional, cell-based. The method, boiled down:
as §1

Series [6] is described as follows: Cytotoxicity against human H1299 cells after 48 hrs by MTT assay. The note with it: NCI-H1299, 48 h. The class given is functional, cell-based. The method, boiled down:
as §1

Series [7] deals with Mus musculus. The experiment in a line: Toxicity in mouse S180 cells xenografted in ICR mouse assessed as increase in body weight at 89 umol/kg, ip administered 24 hrs after tumor implantation once daily for 7 consecutive days measured after 24 hrs last post dose. It counts as organism-based, CCRF S-180. The note with it: in vivo. The method, boiled down:
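S180-bearing male ICR mice, n = 12 per group, given 89 µmol/kg i.p. daily in 0.2 ml 0.9% saline for 7 days, starting 24 h after s.c. implantation. Animals weighed daily. Result expressed as body-weight increase from the start of treatment, in g, mean ± SD.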

Series [8] relates to CCRF S-180. Description: Antitumor activity against mouse S180 cells xenografted in ICR mouse assessed as decrease in tumor weight at 89 umol/kg, ip administered 24 hrs after tumor implantation once daily for 7 consecutive days measured after 24 hrs last post dose. The class given is functional. The method, boiled down: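 Male ICR mice, 10–12 weeks old. Solid tumors from 1 × 10^7 viable S180 ascites cells in 0.2 ml 0.9% saline, injected s.c. at the right armpit. Random allocation at 24 h, 12 per group. Dosed i.p. daily in 0.2 ml 0.9% saline for 7 days. Saline-only negative control; cytarabine 89 µmol/kg positive control. Tumors excised and weighed 24 h after the last dose. ANOVA used for statistics.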

The test system of series [9] is Mus musculus. Description: Toxicity in mouse S180 cells xenografted in ICR mouse assessed as spleen index at 89 umol/kg, ip administered 24 hrs after tumor implantation once daily for 7 consecutive days measured after 24 hrs last post dose. It counts as organism-based, CCRF S-180. The note with it: in vivo. The method, boiled down:
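S180-bearing male ICR mice (n = 12) received 89 µmol/kg i.p. daily in 0.2 ml saline for 7 days. Killed under ether 24 h after the last dose; spleens excised and weighed. Spleen index given as mean ± SD, […] body weight.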

For series [10], the system named is Mus musculus. Description: Toxicity in ICR mouse assessed as liver necropsy at > 500 mg/kg, ip after 7 days. The class given is organism-based. More on the design: dose 500 mg/kg, route intraperitoneal. The note with it: in vivo, 168 h. The method, boiled down: (§2)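 Mice fasted overnight with free access to water, then given a single i.p. injection of 150, 300 or 500 mg/kg in 0.2 ml of 0.9% saline. Groups of 12 (six male, six female). Animals were watched continuously for up to 7 days for abnormal behaviour (tremor, twitch, jumping, tetanus, supination) or death. They were sacrificed on day 7, and heart, liver and kidneys were checked macroscopically. LD50 was estimated graphically.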

Series [11] relates to Mus musculus. Description: Toxicity in ICR mouse assessed as death at > 500 mg/kg, ip after 7 days. It counts as organism-based. More on the design: dose 500 mg/kg, route intraperitoneal. Particulars: in vivo, 168 h. The method, boiled down:
as §2

In series [12] the test system is Mus musculus. The experiment in a line: Toxicity in ICR mouse assessed as twitch at > 500 mg/kg, ip after 7 days. More on the design: dose 500 mg/kg, route intraperitoneal. The class given is organism-based. Particulars: in vivo, 168 h. The method, boiled down: as §2
The subject of series [13] is Mus musculus. Description: Toxicity in ICR mouse assessed as tetanus at > 500 mg/kg, ip after 7 days. The class given is organism-based. Also on record: dose 500 mg/kg, route intraperitoneal. Particulars: in vivo, 168 h. The method, boiled down: as §2
Series [14] has as its system Mus musculus. Description: Toxicity in ICR mouse assessed as supination at > 500 mg/kg, ip after 7 days. More on the design: dose 500 mg/kg, route intraperitoneal. The note with it: in vivo, 168 h. The class given is organism-based. The method, boiled down:
as §2

In series [15] the test system is Mus musculus. Description: Toxicity in ICR mouse assessed as kidneys necropsy at > 500 mg/kg, ip after 7 days. Also on record: dose 500 mg/kg, route intraperitoneal. The note with it: in vivo, 168 h. The class given is organism-based, Kidney. The method, boiled down: as §2
For series [16], the system named is Mus musculus. Description: Toxicity in ICR mouse assessed as heart necropsy at > 500 mg/kg, ip after 7 days. The class given is organism-based. Also on record: dose 500 mg/kg, route intraperitoneal. The note with it: in vivo, 168 h. The method, boiled down: as §2
The subject of series [17] is Mus musculus. Description: Toxicity in ICR mouse assessed as jumping at > 500 mg/kg, ip after 7 days. It counts as organism-based. Also on record: dose 500 mg/kg, route intraperitoneal. Particulars: in vivo, 168 h. The method, boiled down: as §2
Series [18] relates to Mus musculus. Description: Toxicity in ICR mouse assessed as tremor at > 500 mg/kg, ip after 7 days. Also on record: dose 500 mg/kg, route intraperitoneal. The class given is organism-based. Particulars: in vivo, 168 h. The method, boiled down:
as §2

As for `O=C(O)c1cc2c3ccccc3n(Cc3ccccc3)c2c(CCN[C@@H](Cc2c[nH]c3ccccc23)C(=O)O)n1`, the IC50 in series [1] was 102 µM; in series [2], 11.7 µM; in series [4], 107 µM; in series [5], 393 µM; in series [6] it was 57.3 µM. For the same compound, the inhibition in vivo at 89 µmol/kg in [3] stood at 47.2%. In addition, the Activity in series [7] is 11.67 g; in [8], 0.85 g; in [9], 11.7 mg/g.

In the case of `CSCC[C@H](NCCc1nc(C(=O)O)cc2c3ccccc3n(Cc3ccccc3)c12)C(=O)O`, the IC50 came to 182 µM in series [1]; 86.4 µM in series [2]; 108 µM in series [4]; 26.5 µM in [5]; 100 µM in series [6]. Further, the inhibition in vivo at 89 µmol/kg in series [3] turned out to be 1.5%. Besides, the Activity was 9.12 g in series [7], 1.63 g in series [8] and 11.8 mg/g in [9].

`O=C(O)c1cc2c3ccccc3n(Cc3ccccc3)c2c(CCN2CCC[C@H]2C(=O)O)n1`: the IC50 in [1] is 28.4 µM; in series [2], 55.2 µM; in series [4], 107 µM; in [5] it was 161 µM; in series [6], 75.5 µM. The inhibition in vivo at 89 µmol/kg in series [3] turned out to be 7.2%. In addition, the Activity in [7] was found to be 12.07 g; in [8], 1.53 g; in series [9] it was 12.1 mg/g.

With `N=C(N)NCCC[C@H](NCCc1nc(C(=O)O)cc2c3ccccc3n(Cc3ccccc3)c12)C(=O)O`, the IC50 in [1] amounted to 40.9 µM; in series [2], 68.2 µM; in series [4], 161 µM; in [5], 259 µM; in series [6], 86.4 µM. The inhibition in vivo at 89 µmol/kg in series [3] worked out at 37.7%. The Activity entry in [10], in series [11], in [12], in series [13], in [14] and in series [15] was “Non-toxic” in each case. The Activity in series [7] is 11.19 g; in [16], “Non-toxic”; in [8], 1.03 g; in series [17], “Non-toxic”; in series [18], “Non-toxic”; in series [9], 12.7 mg/g.

On to `O=C(O)c1cc2c3ccccc3n(Cc3ccccc3)c2c(CCN[C@@H](CO)C(=O)O)n1`, for which the IC50 in series [1] amounted to 23.5 µM; in series [2], 136 µM; in series [4], 174 µM; in [5], 210 µM; in [6], 83.8 µM. Moreover, the inhibition in vivo at 89 µmol/kg in series [3] came out at 35.3%. In addition, the Activity in [7] is 11.46 g; in series [8], 1.07 g; in [9], 10.5 mg/g.

`O=C(O)c1cc2c3ccccc3n(Cc3ccccc3)c2c(CCN2C(=O)CCC2C(=O)O)n1` (configuration not stated): the IC50 in series [1] was 112 µM; in [2], 45.9 µM; in series [4] it was above 400 µM; in [5] it was above 400 µM; in series [6], 97.6 µM. Also, in series [3], the inhibition in vivo at 89 µmol/kg stood at 43%. Besides, the Activity in [7] was determined as 12.24 g; in series [8], 0.94 g; in series [9] it was 12.2 mg/g.

Regarding `CC(C)[C@@H](NCCc1nc(C(=O)O)cc2c3ccccc3n(Cc3ccccc3)c12)C(=O)O`, the IC50 is above 400 µM in [1]; 175 µM in [2]; above 400 µM in [4]; 290 µM in [5]; 199 µM in series [6]. The inhibition in vivo at 89 µmol/kg in series [3] worked out at 53.8%. The Activity in [7] came to 10.23 g; in [8] it was 0.76 g; in series [9], 10.2 mg/g.
